Assay results: ChEMBL document CHEMBL3585244, “Click Chemistry in Lead Optimization of Boronic Acids as β-Lactamase Inhibitors” (J Med Chem, 2015)
pIC50, pKi: −log10 of the molar value. In brackets after ≈: the same amount, converted by molar mass.

Key:
[1] = tested on: Enterobacter cloacae; experiment: (§1) Inhibition of Enterobacter cloacae beta-lactamase P99 expressed in Escherichia coli AS226-51 incubated for 5 mins before nitrocefin substrate addition by spectrophotometry; settings: TDE = time-dependent effect
How it was run: (§2)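 P99 expressed from pCS980 in E. coli AS226-51, grown in SOB with kanamycin at 37 °C and induced with 0.5 mM IPTG at A600 0.6. Purified by preparative isoelectric focusing, gel filtration and cation exchange. Inhibitor preincubated with enzyme for 5 min in 10 mM PBS pH 7.4 at room temperature. […] Ki = IC50/(1+[S]/Km).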

[2] = as §1; how it was run: as §2
[3] = tested on: Pseudomonas aeruginosa; experiment: (§3) Inhibition of Pseudomonas aeruginosa beta-lactamase PDC3 expressed in Escherichia coli BL21 (DE3) RP CodonPlus incubated for 5 mins before nitrocefin substrate addition by spectrophotometry; settings: TDE = time-dependent effect
How it was run: (§4)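 PDC-3 from P. aeruginosa 18SH subcloned in pET 24a, expressed in E. coli BL21(DE3) RP CodonPlus (37 °C, 0.5 mM IPTG at A600 0.6), purified by isoelectric focusing and FPLC.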

[4] = as §3; how it was run: as §4
[5] = tested on: Escherichia coli; experiment: Antimicrobial activity against wild type Escherichia coli DH10B producing beta-lactamase PDC3 by agar dilution method; format: functional
How it was run: (§5)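 E. coli DH10B carrying bla genes in pBC SK(-) vector; MICs in µg/mL by agar dilution on cation-adjusted Mueller-Hinton agar per CLSI standards.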

[6] = tested on: Escherichia coli; experiment: Antimicrobial activity against wild type Escherichia coli DH10B producing beta-lactamase P99 by agar dilution method; format: functional; how it was run: as §5
[7] = tested on: Escherichia coli; experiment: Antimicrobial activity against wild type Escherichia coli DH10B by agar dilution method; format: functional
How it was run: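 MICs by cation-adjusted Mueller-Hinton agar dilution following CLSI standards. The E. coli DH10B host carried no β-lactamase gene.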

[8] = tested on: Escherichia coli; experiment: Potentiation of cefotaxime-induced antimicrobial effect against wild type Escherichia coli DH10B assessed as cefotaxime MIC at 4 ug/ml by agar dilution method; format: functional
[9] = Inhibition of beta-lactamase P99 (unknown origin) expressed in Escherichia coli DH10B assessed as cefotaxime MIC at 4 ug/ml by agar dilution method
How it was run: (§6)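 MICs by cation-adjusted Mueller-Hinton agar dilution following CLSI standards. E. coli DH10B carried blaPDC-3 (from P. aeruginosa 18SH) or blaP99 subcloned in pBC SK(-). Cefotaxime was varied from 0 to 64 µg/ml, with boronate held constant at 4 µg/ml.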

[10] = Inhibition of beta-lactamase PDC-3 (unknown origin) expressed in Escherichia coli DH10B assessed as cefotaxime MIC at 4 ug/ml by agar dilution method; how it was run: as §6

Structure (SMILES)	inhibition [1]	pIC50 [2]	time-dependent effect [3]	pIC50 [4]	MIC [5] [µg/mL]	MIC [6] [µg/mL]	MIC [7] [µg/mL]	pKi [2]	MIC [8] [µg/mL]	MIC [9] [µg/mL]	pKi [4]	MIC [10] [µg/mL]
CC(=O)N[C@@H](Cn1cc(-c2ccccc2)nn1)B(O)O	tde	4.88	tde	5.03	–	–	–	–	–	–	–	–
CO/N=C(\C(=O)N[C@@H]1C(=O)N2C(C(=O)O)=C(COC(C)=O)CS[C@H]12)c1csc(N)n1 [CEFOTAXIME]	–	–	–	–	16 (≈ 35.1 µM)	16 (≈ 35.1 µM)	< 0.125	–	–	–	–	–
O=C(Cc1cccs1)N[C@@H](Cn1cc(-c2ccccc2)nn1)B(O)O	tde	6.49	tde	6.52	–	–	–	–	–	–	–	–
O=C(Cc1cccs1)N[C@@H](Cn1cc(-c2cccc(C(=O)O)c2)nn1)B(O)O	tde	7.08	tde	7.17	–	–	–	7.85	< 0.125	4	8.10	1
Nc1cccc(-c2cn(C[C@H](NC(=O)Cc3ccccc3)B(O)O)nn2)c1	tde	6.22	tde	6.40	–	–	–	–	–	–	–	–
CC(C)(O)c1cn(C[C@H](NC(=O)Cc2ccccc2)B(O)O)nn1	tde	6.18	tde	5.93	–	–	–	–	–	–	–	–
O=C(Cc1ccccc1)N[C@@H](Cn1cc(-c2cccc(C(=O)O)c2)nn1)B(O)O	tde	6.96	tde	6.92	–	–	–	–	–	–	–	–
O=C(Cc1ccccc1)N[C@@H](Cn1cc(-c2ccccc2)nn1)B(O)O	tde	6.82	tde	6.52	–	–	–	–	–	–	–	–
O=C(Cc1ccccc1)N[C@@H](Cn1cc(C(=O)O)nn1)B(O)O	tde	6.96	tde	6.64	–	–	–	–	–	–	–	–
O=C(Cc1cccs1)NCB(O)O	tde	5.57	tde	5.48	–	–	–	6.35	< 0.125	2	6.39	2
O=C(Cc1cccs1)N[C@@H](Cn1ccnn1)B(O)O	tde	6.10	tde	5.89	–	–	–	6.87	–	–	6.79	–
CC(=O)N[C@@H](Cn1cc(C(C)(C)O)nn1)B(O)O	tde	4.15	tde	4.74	–	–	–	–	–	–	–	–
CC(C)(O)c1cn(C[C@H](NC(=O)Cc2cccs2)B(O)O)nn1	tde	6.38	tde	6.60	–	–	–	–	–	–	–	–
O=C(Cc1cccs1)N[C@@H](Cn1cc(C(=O)O)nn1)B(O)O	tde	6.85	tde	7.46	–	–	–	7.64	< 0.125	2	8.40	0.5
Nc1cccc(-c2cn(C[C@H](NC(=O)Cc3cccs3)B(O)O)nn2)c1	tde	6.44	tde	6.55	–	–	–	–	–	–	–	–
CC(=O)N[C@@H](Cn1cc(C(=O)O)nn1)B(O)O	tde	4.57	tde	5.30	–	–	–	–	–	–	–	–
O=C(Cc1cccs1)N[C@@H](Cc1cccc(C(=O)O)c1)B(O)O	tde	7.00	tde	6.82	–	–	–	7.82	< 0.125	4	7.89	4
